ChEMBL document CHEMBL1821594, “Synthesis and anticancer evaluation of novel 2-cyclopropylimidazo[2,1-b][1,3,4]-thiadiazole derivatives” (2011)

What was measured:
[1] = tested on: ACHN; assay: Antitumor activity against human ACHN cells after 48 hrs by SRB assay; format: functional
Method in brief: (§1)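 Cells grown in RPMI 1640 with 5% FBS and 2 mM L-glutamine and seeded at 5000–40,000 cells/well according to doubling time. They were preincubated 24 h at 37 °C, 5% CO2, then exposed to DMSO-solubilized compound for 48 h. Adherent cells were fixed with cold TCA (10% final), suspension cells with 16% final. Stained with 0.4% SRB; absorbance at 515 nm. Percent growth calculated against time-zero and control plates.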

[2] = tested on: SK-MEL-5; assay: Antitumor activity against human SK-MEL-5 cells after 48 hrs by SRB assay; format: functional; settings: SK-MEL-5, 48 h; method in brief: as §1
[3] = read-out: LC50 (the source's name)

Clc1ccc(-c2nc3sc(C4CC4)nn3c2Br)cc1
GI50 [1]: 7.07 µM | TGI [1]: > 100 µM | CC50 [1, 3]: > 100 µM | GI50 [2]: 2.17 µM | TGI [2]: > 100 µM | CC50 [2, 3]: > 100 µM
